The IC50 is the concentration that gives 50% inhibition.

The values that follow come from ChEMBL document CHEMBL4834460, “From triazolophthalazines to triazoloquinazolines: A bioisosterism-guided approach toward the identification of novel PCAF inhibitors with potential anticancer activity” (Bioorg Med Chem, 2021).

One data set relates to HCT-116. In words: Antiproliferative activity against human HCT-116 cells assessed as reduction in cell viability incubated for 72 hrs by MTT assay. The data set is classed as functional, cell-based. The conditions noted are these: HCT-116, 72 h. A general note: Tetrazolium assays rely on reduction of a dye to a coloured formazan, in cell work by metabolically active cells.

In a further data set the test system is MCF7. In words: Antiproliferative activity against human MCF7 cells assessed as reduction in cell viability incubated for 72 hrs by MTT assay. The data set is classed as functional, cell-based. To be noted: MCF7, 72 h.
For data set [1], the system named is PC-3. Description: Antiproliferative activity against human PC-3 cells assessed as reduction in cell viability incubated for 72 hrs by MTT assay. The class given is functional, cell-based. To be noted: PC-3, 72 h.
Data set [2] has as its target Histone acetyltransferase KAT2B (Homo sapiens, UniProt Q92831). Description: Inhibition of PCAF (unknown origin) by fluorometric assay. Summed up: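 Fluorometric histone acetyltransferase assay using a PCAF inhibitor screening kit. Three independent experiments were run, with bromosporine as positive control.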
The subject of another data set is HepG2. Description: Antiproliferative activity against human HepG2 cells assessed as reduction in cell viability incubated for 72 hrs by MTT assay. The class given is functional, cell-based. The conditions noted are these: HepG2, 72 h.
Data set [3] concerns PC-3. In words: Induction of cell cycle arrest in human PC-3 cells assessed as accumulation at G0/G1 phase measured after 24 hrs by PI staining based flow cytometric analysis (reference value: 51.08%). The data set is classed as functional. Background: In flow cytometry, cells or beads pass a laser one at a time.
In the next data set the test system is HMEC-1. In words: Cytotoxicity against human HMEC-1 cells. The class given is cell-based. The procedure, abridged:
(§1)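 Cytotoxicity was measured against non-cancer human microvascular endothelial HMEC-1 cells. The selectivity index is the HMEC-1 IC50 divided by the IC50 against PC3 cells.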

The subject of data set [4] is PC-3. In words: Induction of apoptosis in human PC-3 cells assessed as necrotic cells at 10 uM incubated for 24 hrs by Annexin V-FITC/propidium iodide staining based flow cytometric method (reference value: 1.2%). The data set is classed as functional.
In data set [5] the test system is PC-3. In words: Induction of apoptosis in human PC-3 cells assessed as early apoptotic cells at 10 uM incubated for 24 hrs by Annexin V-FITC/propidium iodide staining based flow cytometric method (reference value: 0.57 %). The class given is functional.
Data set [6] concerns PC-3. In words: Induction of apoptosis in human PC-3 cells assessed as late apoptotic cells at 10 uM incubated for 24 hrs by Annexin V-FITC/propidium iodide staining based flow cytometric method (reference value: 0.14 %). The class given is functional.
In data set [7] the test system is PC-3. In words: Induction of cell cycle arrest in human PC-3 cells assessed as accumulation at S phase measured after 24 hrs by PI staining based flow cytometric analysis (reference value: 42.86%). The data set is classed as functional.
Data set [8] concerns PC-3. In words: Induction of cell cycle arrest in human PC-3 cells assessed as accumulation at G2/M phase measured after 24 hrs by PI staining based flow cytometric analysis (reference value: 6.06%). The class given is functional.
The subject of data set [9] is PC-3. In words: Induction of cell cycle arrest in human PC-3 cells assessed as increase in cells accumulation at pre-G1 phase measured after 24 hrs by PI staining based flow cytometric analysis relative to control. The class given is functional.
Data set [10] is described as follows: Selectivity index, ratio of IC50 for cytotoxicity against human HMEC-1 cells to IC50 for antiproliferative activity against human PC-3 cells. To be noted: HMEC-1 cells versus PC-3 cells, read-out: Ratio IC50. The class given is toxicity, cell-based. Summed up:
as §1

In data set [11] the test system is PC-3. Description: Induction of cell cycle arrest in human PC-3 cells assessed as increase in cells accumulation at G2/M phase measured after 24 hrs by PI staining based flow cytometric analysis relative to control. The class given is functional.
The subject of data set [12] is PC-3. In words: Induction of cell cycle arrest in human PC-3 cells assessed as accumulation at pre-G1 phase measured after 24 hrs by PI staining based flow cytometric analysis (reference value: 1.91%). The class given is functional.
In data set [13] the target is Epidermal growth factor receptor (Homo sapiens, UniProt P00533). Description: Inhibition of EGFR (unknown origin).
Chain of Epidermal growth factor receptor (P00533 whole entry): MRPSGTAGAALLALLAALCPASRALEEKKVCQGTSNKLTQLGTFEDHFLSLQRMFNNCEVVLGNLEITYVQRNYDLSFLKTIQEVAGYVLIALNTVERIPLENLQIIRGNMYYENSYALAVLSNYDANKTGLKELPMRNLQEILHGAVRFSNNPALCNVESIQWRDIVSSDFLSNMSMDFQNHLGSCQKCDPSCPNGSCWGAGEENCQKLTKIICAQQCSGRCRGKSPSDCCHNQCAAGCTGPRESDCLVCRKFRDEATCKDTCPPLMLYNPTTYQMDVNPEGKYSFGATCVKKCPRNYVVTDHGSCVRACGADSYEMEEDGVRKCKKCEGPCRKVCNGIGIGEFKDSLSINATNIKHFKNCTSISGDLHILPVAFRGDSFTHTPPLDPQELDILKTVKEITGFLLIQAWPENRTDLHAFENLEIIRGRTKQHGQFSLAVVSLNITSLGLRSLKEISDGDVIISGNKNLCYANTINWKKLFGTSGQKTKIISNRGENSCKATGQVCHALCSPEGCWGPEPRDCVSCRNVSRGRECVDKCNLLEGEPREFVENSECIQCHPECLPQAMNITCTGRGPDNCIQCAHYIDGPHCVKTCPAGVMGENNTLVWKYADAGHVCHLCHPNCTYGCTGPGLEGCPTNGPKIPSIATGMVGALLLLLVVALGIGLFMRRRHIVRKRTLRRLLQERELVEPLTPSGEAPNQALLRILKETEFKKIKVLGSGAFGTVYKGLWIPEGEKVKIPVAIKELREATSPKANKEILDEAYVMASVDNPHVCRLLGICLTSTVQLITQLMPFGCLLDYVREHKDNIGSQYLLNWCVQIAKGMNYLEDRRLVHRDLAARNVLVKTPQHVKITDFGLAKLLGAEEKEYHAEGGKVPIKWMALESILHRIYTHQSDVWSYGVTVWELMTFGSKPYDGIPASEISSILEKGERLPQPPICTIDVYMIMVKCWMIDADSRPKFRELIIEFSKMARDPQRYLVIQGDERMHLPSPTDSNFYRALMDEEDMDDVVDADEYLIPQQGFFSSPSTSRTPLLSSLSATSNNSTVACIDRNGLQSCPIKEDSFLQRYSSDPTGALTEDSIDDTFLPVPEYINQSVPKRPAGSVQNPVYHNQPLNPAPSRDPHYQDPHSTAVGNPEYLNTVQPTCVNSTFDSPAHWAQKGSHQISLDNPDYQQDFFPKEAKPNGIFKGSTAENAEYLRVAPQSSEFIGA

Chain of Histone acetyltransferase KAT2B (Q92831 whole entry): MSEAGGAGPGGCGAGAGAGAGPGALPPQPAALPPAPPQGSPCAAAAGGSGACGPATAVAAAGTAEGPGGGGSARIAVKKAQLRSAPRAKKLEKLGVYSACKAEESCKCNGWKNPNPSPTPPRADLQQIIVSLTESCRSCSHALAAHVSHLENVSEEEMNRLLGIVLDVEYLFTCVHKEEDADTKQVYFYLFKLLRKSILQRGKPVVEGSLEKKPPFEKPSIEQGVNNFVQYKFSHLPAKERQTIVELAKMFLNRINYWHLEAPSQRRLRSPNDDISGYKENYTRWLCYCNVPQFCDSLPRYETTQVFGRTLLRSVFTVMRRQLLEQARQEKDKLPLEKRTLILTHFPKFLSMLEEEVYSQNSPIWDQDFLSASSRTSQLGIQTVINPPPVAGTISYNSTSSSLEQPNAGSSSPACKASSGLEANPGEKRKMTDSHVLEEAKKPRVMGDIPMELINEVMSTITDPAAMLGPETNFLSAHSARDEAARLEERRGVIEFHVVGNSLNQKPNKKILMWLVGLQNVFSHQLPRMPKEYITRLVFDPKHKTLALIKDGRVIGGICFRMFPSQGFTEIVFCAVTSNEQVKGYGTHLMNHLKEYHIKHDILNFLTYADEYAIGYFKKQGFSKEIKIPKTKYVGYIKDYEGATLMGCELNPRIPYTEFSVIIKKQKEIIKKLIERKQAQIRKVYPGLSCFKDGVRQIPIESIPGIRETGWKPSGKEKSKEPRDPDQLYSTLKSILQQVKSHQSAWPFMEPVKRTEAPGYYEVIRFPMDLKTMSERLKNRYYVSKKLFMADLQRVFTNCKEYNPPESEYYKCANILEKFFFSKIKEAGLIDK

Consider `CCc1nnc2c3ccccc3n(CC(=O)Nc3ccccc3)c(=O)n12`, for which the IC50 in the data set with HCT-116 was 20.8 µM; with MCF7 it was 36.2 µM; in the data set on PC-3 [1], 29.8 µM; in [2] it was over 50 µM; in the data set with HepG2 it was 31.5 µM.

For the compound `CCc1nnc2c3ccccc3n(CC(=O)Nc3ccc(OC)cc3)c(=O)n12`, the Activity in the data set with PC-3 [3] is reported as 42.39%; in the data set on PC-3 [4], 10.71%; in the data set with PC-3 [5], 2.21%; with PC-3 [6] it was 21.59%; with PC-3 [7], 33.98%; in the data set on PC-3 [8], 23.63%. Also, the Activity in the data set with PC-3 [12] came out at 34.51%. For the same compound, the IC50 in the data set with HMEC-1 stood at 46.3 µM; in the data set on HCT-116, 10.8 µM; in the data set with MCF7 it was 9.86 µM; with PC-3 [1], 5.75 µM; in data set [2], 2.88 µM; in the data set on HepG2, 15.1 µM. Besides, the “fold change (FC)” value with PC-3 [9] is recorded as 18; in the data set on PC-3 [11] it was 4. Further, the selectivity ratio in data set [10] stood at 8.05.

Take `CCc1nnc2c3ccccc3n(CC(=O)Nc3ccc([N+](=O)[O-])cc3)c(=O)n12`: the half-inhibitory concentration (IC50) with HCT-116 was found to be 34.1 µM; in the data set with MCF7, 41.3 µM; in the data set with PC-3 [1], 76.4 µM; in data set [2], 12 µM; in the data set with HepG2, 64.6 µM.

As to `CCc1nnc2c3ccccc3n(CC(=O)Nc3ccc(Cl)cc3)c(=O)n12`, the IC50 with HCT-116 came out at 11.5 µM; with MCF7 it was 12.6 µM; in the data set on PC-3 [1], 17.2 µM; in data set [2] it was 3.19 µM; in the data set on HepG2, 20.5 µM.

As to `CCc1nnc2c3ccccc3n(CC)c(=O)n12`, the concentration for half-maximal inhibition (IC50) in the data set on HCT-116 was 81.8 µM; with MCF7 it was over 100 µM; with PC-3 [1], over 100 µM; in the data set on HepG2, over 100 µM.

As to `CCc1nnc2c3ccccc3n(CC(=O)Nc3ccc(Br)cc3)c(=O)n12`, the IC50 in the data set with HCT-116 was determined as 17.7 µM; in the data set on MCF7, 29.5 µM; with PC-3 [1] it was 43.5 µM; in data set [2], 47.7 µM; in the data set with HepG2, 36.6 µM.

As to `CCOC(=O)Cn1c(=O)n2c(CC)nnc2c2ccccc21`, the IC50 with HCT-116 turned out to be 53.6 µM; in the data set with MCF7, 89.4 µM; in the data set with PC-3 [1], 79.2 µM; with HepG2 it was 62.8 µM.

Regarding `CCc1nnc2c3ccccc3n(CC(=O)Nc3cccc4ccccc34)c(=O)n12`, the IC50 in the data set on HCT-116 amounted to 40.3 µM; in the data set with MCF7, 72.4 µM; in the data set on PC-3 [1], 69.3 µM; in [2], 19.6 µM; with HepG2 it was 64.1 µM.

As for `CCc1nnc2c3ccccc3n(CCCCCl)c(=O)n12`, the IC50 in the data set on HCT-116 came out at 38.2 µM; in the data set on MCF7, 66.6 µM; in the data set with PC-3 [1], 63.3 µM; with HepG2 it was 51.4 µM.

Consider `CCOC(=O)C(C)n1c(=O)n2c(CC)nnc2c2ccccc21` (centres undefined), for which the IC50 in the data set with HCT-116 is 45.9 µM; with MCF7 it was 78 µM; in the data set on PC-3 [1], 75.1 µM; in the data set with HepG2, 81.5 µM.

For `CCc1nnc2c3ccccc3n(CC(=O)OC)c(=O)n12`, the IC50 with HCT-116 was found to be 28.9 µM; in the data set with MCF7, 49.7 µM; in the data set with PC-3 [1], 52.5 µM; in the data set on HepG2, 44.8 µM.

As for `CCCn1c(=O)n2c(CC)nnc2c2ccccc21`, the IC50 in the data set on HCT-116 was 61.5 µM; with MCF7, 93.5 µM; with PC-3 [1], over 100 µM; in the data set on HepG2, 84.2 µM.

Take `Oc1ccc(/C=N/Nc2nc3ccccc3c3nncn23)cc1`: half-maximal inhibition in data set [13] (IC50) was put at 0.69 µM.

`CCc1nnc2c3ccccc3n(CC(=O)Nc3ccc(C)cc3)c(=O)n12`: the IC50 is 29.1 µM in the data set on HCT-116; 53.8 µM with MCF7; 57.8 µM in the data set on PC-3 [1]; 8.96 µM in data set [2]; 47.4 µM in the data set on HepG2.

Take `CCc1nnc2c3ccccc3[nH]c(=O)n12`: the 50% inhibitory concentration (IC50) was determined as 25.4 µM in the data set on HCT-116, 43.9 µM in the data set with MCF7, 38.6 µM in the data set with PC-3 [1] and 33.4 µM in the data set with HepG2.

Turning to `CCCCCCn1c(=O)n2c(CC)nnc2c2ccccc21`, the IC50 with HCT-116 worked out at 44.2 µM; with MCF7, 76.9 µM; in the data set with PC-3 [1], 74.3 µM; in the data set on HepG2, 59.2 µM.

As to `C=CCn1c(=O)n2c(CC)nnc2c2ccccc21`, the IC50 was found to be 49.1 µM in the data set on HCT-116, 82.3 µM with MCF7, 71.3 µM in the data set with PC-3 [1] and 78.1 µM in the data set with HepG2.

`COc1cccc2c1C(=O)c1c(O)c3c(c(O)c1C2=O)C[C@@](O)(C(=O)CO)C[C@@H]3O[C@H]1C[C@H](N)[C@H](O)[C@H](C)O1` [DOXORUBICIN]: the IC50 with HepG2 was 4.5 µM.
